The test system of assay [1] is Mus musculus. The assay is described as follows: Median survival day in L1210 leukemia mice model when a dose of 20 mg/kg administered intravenously. The format is functional. The following applies: route intravenous. A digest of the protocol:
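L1210 leukaemia in CDF1 hybrid male or female mice, 10 per group. At D0, 10^5 viable cells were inoculated ip, followed by a single iv dose on D1. Median survival day was recorded, and T/C was calculated as treated/control median survival × 100.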

The test system of assay [2] is Mus musculus. The assay is described as follows: Median survival day of B16 melanoma infected mice when a dose of 10 mg/kg administered intraperitoneally. The format is functional. The conditions noted are these: route intraperitoneal. In short, it runs like this:
(§1)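 B16 melanoma in hybrid BD F1 mice. At D0 each mouse was inoculated ip with 0.5 mL of homogenate made from 1 g of tumour in 10 mL of physiological serum. Compounds were given ip daily at the stated doses for 9 days (D1-9), with cis-platinum 0.5 mg/kg under the same schedule as positive control.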

For assay [3], the system named is Mus musculus. As to the kind of experiment: Median survival day of B16 melanoma infected micee when a dose of 5 mg/kg administered intraperitoneally. The format is functional. The following applies: route intraperitoneal. A digest of the protocol:
as §1

The subject of assay [4] is Mus musculus. The assay is described as follows: Median tumoral volume of C38 adenocarcinoma model when a dose of 100 mg/kg administered intravenously on D1 to mice. The format is functional. The following applies: route intravenous. In short, it runs like this:
(§2)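 Geran protocol in hybrid BDF1 mice, 10 per test, implanted sc with a standard 3-mm³ fragment of C38 colon adenocarcinoma. Drug was given iv at the stated doses on D1, or on D2 + D9, and tumor growth was followed.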

Assay [5] has as its system Mus musculus. As to the kind of experiment: Median survival day in P388 leukemia mice model when a dose of 100 mg/kg administered intravenously. The format is functional. The following applies: route intravenous. A digest of the protocol: (§3)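 P388 leukaemia in CDF1 hybrid mice, 10 per group. At D0, 10^6 viable cells were inoculated ip, followed by a single iv dose on D1. Weight change, median survival day, T/C (treated/control median survival × 100) and survivors at D30 were recorded.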

Assay [6] concerns Mus musculus. As to the kind of experiment: Antitumor activity against L1210 cells at a dose of 40 mg/kg administered intravenously to mice. The format is functional. The following applies: route intravenous. In short, it runs like this:
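P388 (10^6 cells) or L1210 (10^5 cells) leukemia was inoculated ip in mice at D0, followed by a single iv drug treatment on D1. Weight change was recorded. T/C % = median survival day of treated / controls × 100; survivors noted at D30; 10-15 mice per group.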

The test system of assay [7] is Mus musculus. As to the kind of experiment: In vivo toxicity test on P388 cells at a dose of 100 mg/kg administered intravenously to P388 leukemia mice model. The format is functional. The conditions noted are these: route intravenous. In short, it runs like this: (§4)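 Mice (10 per group) were inoculated ip at D0 with 10^6 P388 leukemia cells and given a single iv dose at D1. Read-outs were weight change (g), median survival day, T/C % versus controls and survivors at D30.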

The subject of assay [8] is Mus musculus. As to the kind of experiment: In vivo toxicity test on P388 cells at a dose of 50 mg/kg administered intravenously to P388 leukemia mice model. The format is functional. The following applies: route intravenous. A digest of the protocol: as §4
Assay [9] has as its system Mus musculus. The assay is described as follows: Survivors at day 30 when a dose of 100 mg/kg administered intravenously to P388 leukemia mice model; 1/10. The format is functional. The conditions noted are these: route intravenous. A digest of the protocol:
as §3

Assay [10] deals with Mus musculus. As to the kind of experiment: Antitumor activity against C38 adenocarcinoma cells at a dose of 50 mg/kg administered intravenously to mice; tumor volume at D32 (T/C). The format is functional, MC-38. The conditions noted are these: route intravenous. In short, it runs like this: (§5)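 Hybrid BD F1 mice, 10 per group, were implanted sc with a standard 3-mm3 C38 colon adenocarcinoma fragment. Drugs were given iv at the stated doses on D1 or on D2 + D9. Read-out was tumor size in treated versus control mice (T/C) at the day stated.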

Assay [11] concerns Mus musculus. The assay is described as follows: Antitumor activity against C38 adenocarcinoma cells at a dose of 75 mg/kg administered intravenously to mice; tumor volume at D32 (T/C). The format is functional, MC-38. The conditions noted are these: route intravenous. A digest of the protocol:
as §5

Assay [12] relates to Mus musculus. As to the kind of experiment: Survivors at day 60 when a dose of 5 mg/kg to B16 melanoma infected mice; 3/10.
Assay [13] has as its system Mus musculus. As to the kind of experiment: Median survival day of B16 melanoma infected mice, when a dose of 10 mg/kg administered intraperitoneally. The format is functional. The following applies: route intraperitoneal. A digest of the protocol:
as §1

Assay [14] deals with Mus musculus. As to the kind of experiment: Median survival day of P388 leukemia infected mice, when a dose of 10 mg/kg administered intraperitoneally. The format is functional. The conditions noted are these: route intraperitoneal. A digest of the protocol:
(§6)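 P388 leukaemia in CDF1 hybrid mice, 10 per group. At D0, 10^6 viable cells were inoculated ip, followed by a single ip dose of drug in distilled water on D1. Weight change, median survival day, T/C (treated/control median survival × 100) and survivors at D30 were recorded. Controls were 20 mice.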

The subject of assay [15] is Mus musculus. As to the kind of experiment: Median survival day of P388 leukemia infected mice, when a dose of 5 mg/kg administered intraperitoneally. The format is functional. The conditions noted are these: route intraperitoneal. In short, it runs like this:
as §6

Assay [16] has as its system Mus musculus. The assay is described as follows: Median tumoral volume in C38 adenocarcinoma model when a dose of 50 mg/kg administered intravenously on D1 to mice. The conditions noted are these: route intravenous. The format is functional. In short, it runs like this: as §2
Assay [17] has as its system Mus musculus. The assay is described as follows: Antitumor activity against P388 cells at a dose of 5 mg/kg administered intraperitoneally to mice. The following applies: route intraperitoneal. The format is functional.
Assay [18] relates to Mus musculus. As to the kind of experiment: Antitumor activity against P388 cells at a dose of 10 mg/kg administered intraperitoneally to mice. The format is functional. The conditions noted are these: route intraperitoneal.
For assay [19], the system named is Mus musculus. As to the kind of experiment: Weight change in g when a dose of 5 mg/kg administered intraperitoneally to P388 leukemia infected mice. The format is functional. The conditions noted are these: route intraperitoneal. A digest of the protocol:
(§7)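 P388 model with a single ip dose. Mice (10 per group) were inoculated ip at D0 with 10^6 P388 cells and given one ip drug dose at D1. Body-weight change (g), median survival day, T/C and survivors at D30 were recorded.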

For assay [20], the system named is Mus musculus. The assay is described as follows: Survivors at day D32 when a dose of 25 mg/kg administered intravenously to mice (C38 adenocarcinoma cell lines) when tested in 10 mice. The format is functional. The conditions noted are these: route intravenous. A digest of the protocol: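 Hybrid BDF1 mice, 10 per test, were implanted sc with a standard 3-mm³ fragment of C38 colon adenocarcinoma. Drug was given iv either on D1 alone or on D2 and D9. Animals were followed per NCI (Geran) protocol.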

The subject of assay [21] is Mus musculus. As to the kind of experiment: Weight change in g when a dose of 20 mg/kg administered intraperitoneally to P388 leukemia infected mice. The format is functional. The following applies: route intraperitoneal. In short, it runs like this:
as §7

The subject of assay [22] is Mus musculus. As to the kind of experiment: Survivors at day 30 when a dose of 10 mg/kg administered to P388 leukemia infected when tested in 10 mice. The format is functional. A digest of the protocol: as §6
Assay [23] deals with Mus musculus. The assay is described as follows: Survivors at day 60 when a dose of 2.5 mg/kg to B16 melanoma infected when tested in 10 mice. The format is functional.
For assay [24], the system named is Mus musculus. As to the kind of experiment: Weight change in g at a dose of 50 mg/kg intravenous administration to P388 leukemia model. The format is functional. A digest of the protocol:
as §4

Assay [25] has as its system Mus musculus. As to the kind of experiment: Antitumor activity against C38 adenocarcinoma cells at a dose of 50 mg/kg administered intravenously on D1 to mice; tumor volume at D38 (T/C). The format is functional, MC-38. The following applies: route intravenous. A digest of the protocol:
as §5

Assay [26] relates to Mus musculus. As to the kind of experiment: Antitumor activity against C38 adenocarcinoma cells at a dose of 50 mg/kg administered intravenously in mice; tumor volume at D38 (T/C). The format is functional, MC-38. The conditions noted are these: route intravenous. A digest of the protocol:
as §5

The test system of assay [27] is Mus musculus. The assay is described as follows: Median survival day in P388 leukemia model when a dose of 40 mg/kg administered intraperitoneally. The format is functional. The conditions noted are these: route intraperitoneal. A digest of the protocol:
as §6

The test system of assay [28] is Mus musculus. The assay is described as follows: Antitumor activity against P388 cells at a dose of 40 mg/kg administered intraperitoneally P388 Leukemia model. The format is functional. The following applies: route intraperitoneal. In short, it runs like this:
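Mice were inoculated ip with 10^6 P388 leukemia cells at D0, then given a single ip drug dose on D1. Weight change was recorded. T/C % = median survival day of treated / controls × 100; survivors counted at D30; 10 mice per dose group, 20 controls.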

In assay [29] the test system is Mus musculus. As to the kind of experiment: Weight change in g when a dose of 10 mg/kg administered intraperitoneally in B-16 melanoma infected mice. The format is functional. The conditions noted are these: route intraperitoneal. A digest of the protocol: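 Hybrid BDF1 mice were inoculated ip at D0 with 0.5 mL of B16 melanoma homogenate (1 g tumor in 10 mL physiological serum). Drug was given ip daily on days 1-9, with cis-platinum 0.5 mg/kg as positive control on the same schedule.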

For the compound `CCN(CC)CCCNc1ncc(C)c2c1c1cc(O)ccc1n2C`, the Median survival day came out at 11.8 with Mus musculus [1], 19.3 in the assay with Mus musculus [2], 41.25 with Mus musculus [3] and 24.3 in the assay with Mus musculus [5]. This compound gave a Median tumoral volume in the assay on Mus musculus [4] of 3.24 cm*3. Also, the T/C worked out at 149% in the assay with Mus musculus [6], 223% in the assay with Mus musculus [7] and 174% with Mus musculus [8]. Further, the results for the Survivors with Mus musculus [9] and with Mus musculus [12] were 1 and 3, respectively. Also, the Tumor volume in the assay with Mus musculus [10] turned out to be 18%; in the assay on Mus musculus [11], 13%.

With `Cc1cnc(NCCCN(C)C)c2c3cc(O)ccc3n(C)c12`, the Median survival day turned out to be 11.75 with Mus musculus [13], 19 with Mus musculus [14] and 19.75 in the assay on Mus musculus [15]. This compound also came in with a Median tumoral volume in the assay with Mus musculus [16] of 2.73 cm*3. For the same compound, the T/C in the assay on Mus musculus [17] came to 173%; with Mus musculus [18] it was 167%. In addition, the Weight change in the assay with Mus musculus [19] was -1.2 g; in the assay on Mus musculus [21], -2.5 g; in the assay on Mus musculus [24], 0.5 g. Besides, the Survivors is reported as 10 with Mus musculus [20], 1 in the assay with Mus musculus [22] and 0 in the assay with Mus musculus [23]. Besides, the Tumor volume in the assay on Mus musculus [25] is given as 30%; in the assay on Mus musculus [26] it was 0%.

Take `CCN(CC)CCCNc1[nH]cc(C)c2nc3ccc(O)cc3c1-2`: the Median survival day in the assay on Mus musculus [27] is on record as 15.9. In the assay with Mus musculus [28], this compound displayed a T/C of 136%. For the same compound, in the assay with Mus musculus [29], the Weight change was determined as 1.6 g.

For orientation: T/C means the ratio of treated to control.
